Records with an inconclusive call do not appear.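 Rule for the calls, unless noted: active = growth inhibition above 25% in both replicates, a cutoff set 3 SD above the mean; inconclusive = above 25% in only one replicate; inactive = the rest.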
Assays:
[1] = S. cerevisiae growth inhibition in permissive medium (OD615), pilot counter-assay for S. cerevisiae lifespan shortening project, permissive growth control (AID 705); details: OD615, 24 h, at 10 µM, hits give high values
Summary of the method: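 Material: engineered DeaD yeast; compound dosing: one dose 10 µM, DMSO 0.25% final; measure: yeast growth inhibition indicated by reduced 24 h OD615; detection: OD615 turbidity read; incubation: cells pre-grown 4 h, then 24 h compound exposure, 30 °C humidified; medium: permissive synthetic complete medium with raffinose and galactose carbon sources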

[2] = S. cerevisiae growth inhibition in restrictive medium, OD615, pilot screen, restrictive growth control, yeast lifespan reduction project (AID 706;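 active = growth inhibition above a set limit, 3 SD over mean compound inhibition, in both replicates, cut at about 43% in these data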;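 note: modified DeaD lifespan yeast strain shifted to restrictive glucose medium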); details: OD615, 48 h, at 10 µM, hits give high values
Summary of the method: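 material = engineered S. cerevisiae DeaD strain | medium = glucose-based CSMM-D restrictive medium | times = 4 h pre-incubation, 48 h exposure at 30 °C | technique = OD615 absorbance reading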

[3] = doxorubicin toxicity protection in MRP-1 cells – H69AR cells, CellTiter-Glo, duplicate, MRP-1 activator project, pilot screen (AID 807;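 active = viability increase at or above a cutoff of the median across tested compounds plus 3 SD, cut at about 8.5% in these data, passing the limit was not always enough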;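 note: compound pretreatment 18-22 h then 72 h combined with doxorubicin; 0% = doxorubicin alone and 100% = vehicle without doxorubicin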); details: H69AR viability with doxorubicin, CellTiter-Glo luminescence; at 10 µM; hits give high values
[4] = viability of HCT116 without oncogenic beta-catenin – human colon tumor cells, pilot screen (AID 823;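 active = cell viability at or below a set limit in both duplicate runs, the limit being the all-compound median minus 4 SD, cut at about 23% in these data, passing the limit was not always enough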;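 note: 0% = wells killed by 20 µM Hyamine and 100% = untreated DMSO cell wells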); details: HCT116 beta-catenin knockout viability, CellTiter-Glo, 60 h; at 10 µM; hits give low values
[5] = viability of PTEN-null HCT116 cells – cell-based, HCT116 clonal line, CellTiter-Glo, pilot screen (AID 824;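 active = viability at or below 27.92% in each of two runs, the all-compound median minus 4 SD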;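 note: 0% = 20 µM Hyamine control and 100% = vehicle cell control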); details: HCT116 PTEN-deleted viability, 60 h, at 10 µM, hits give low values
[6] = RAM pathway blockade in budding yeast – dse1pr::URA3 reporter, 5-FOA selection, pilot screen (AID 869;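 active = inhibition over a set limit, the all-compound mean plus 3 SD, in both replicate runs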;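 note: 0% = DMSO wells with no growth and 100% = 10 µM 1-NA-PP1 with full growth; RAM network block rescues cells from 5-FOA so hits raise OD615 growth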); details: S. cerevisiae dse1pr::URA3 5-FOA growth, OD615, 2 d; at 10 µM; hits give high values; strain carries analog-sensitive mutant Cbk1 kinase
[7] = RAM signaling pathway blockade in yeast – S. cerevisiae, Pdr1DBD-CYC8 efflux-inhibited sensitized strain, primary screen (AID 1298;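 active = RAM network inhibition above 8.4% in each of two replicates, 3 SD over the compound average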;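 note: 0% = DMSO untreated cells without growth and 100% = 10 µM 1-NA-PP1 full growth; higher means more yeast growth rescued from 5-FOA killing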); details: S. cerevisiae cbk1-as DSE1-URA3 strain, 5-FOA growth OD615, 2 d; at 50 µM; hits give high values

Cc1c(N2C(=O)CSC23C(=O)Nc2ccccc23)c(=O)n(-c2ccccc2)n1C (centres undefined)
inactive: growth inhibition [1] -10.1% | growth inhibition [2] -11.7% | viability increase [3] -3.38% | viability [4] 90.4% | viability [5] 91.8% | inhibition [6] 3.84% | RAM network inhibition [7] 3.91%

CCOC(=O)C1CCCN(C(=O)Cn2ncc3c(=O)oc4ccc(C)cc4c32)C1 (centres undefined)
inactive: growth inhibition [1] -11.9% | growth inhibition [2] -24.9% | viability increase [3] -1.41% | viability [4] 106% | viability [5] 95% | inhibition [6] 2.19% | RAM network inhibition [7] 3.43%

CCSCCOC(=O)C1=C(C)NC(=O)NC1c1cc(OC)ccc1OC (centres undefined)
inactive: growth inhibition [1] -4.26% | growth inhibition [2] 4.14% | viability increase [3] -1.14% | viability [4] 86.9% | viability [5] 90.8% | inhibition [6] 1.79% | RAM network inhibition [7] 2.39%

Nc1nnc(N2CCc3ccccc32)s1
inactive: growth inhibition [1] -1.08% | growth inhibition [2] 16.4% | viability increase [3] -4.19% | viability [4] 105% | viability [5] 102% | inhibition [6] 0.805% | RAM network inhibition [7] 0.42%

Cc1ccc(-n2ncc3c(N4CCC5(CC4)OCCO5)ncnc32)c(C)c1
inactive: growth inhibition [1] 1.21% | growth inhibition [2] 6.06% | viability increase [3] -7.95% | viability [4] 80.3% | viability [5] 83.8% | inhibition [6] 0.765% | RAM network inhibition [7] -1.04%

Cc1ccc(-n2ncc3c(=O)[nH]c(SCC(=O)N4CCC(C)CC4)nc32)cc1C
inactive: growth inhibition [1] -0.265% | growth inhibition [2] -3.58% | viability increase [3] -5.08% | viability [4] 89% | viability [5] 85.3% | inhibition [6] 1.89% | RAM network inhibition [7] 2.86%

CNc1oc(C)nc1S(=O)(=O)c1ccccc1
inactive: growth inhibition [1] -13.1% | growth inhibition [2] -7.71% | viability increase [3] -0.15% | viability [4] 99.9% | viability [5] 98.1% | inhibition [6] 1.98% | RAM network inhibition [7] 0.25%

Cc1oc(-c2ccccc2)nc1CS(=O)CC(=O)N1CCc2ccccc2C1 (centres undefined)
inactive: growth inhibition [1] 5.38% | growth inhibition [2] 22.9% | viability increase [3] -2.89% | viability [4] 97.8% | viability [5] 99.8% | inhibition [6] 1.62% | RAM network inhibition [7] 1.69%

O=S(=O)(CCc1nnc(-c2ccccc2)o1)c1ccc2ccccc2c1
inactive: growth inhibition [1] -16.3% | growth inhibition [2] -6.19% | viability increase [3] -1.86% | viability [4] 89.8% | viability [5] 91.8% | inhibition [6] 1.96% | RAM network inhibition [7] 10.4%

CCCSc1nnc2nc(C)cc(C)n12
inactive: growth inhibition [1] -2.7% | growth inhibition [2] 1.39% | viability increase [3] -0.95% | viability [4] 103% | viability [5] 101% | inhibition [6] 2% | RAM network inhibition [7] -0.46%

CCCN1CCN(C(=O)CCCn2c(C)c3cnn(-c4ccccc4)c(=O)c3c2C)CC1
inactive: growth inhibition [1] -10.1% | growth inhibition [2] -6.09% | viability increase [3] -2.94% | viability [4] 102% | viability [5] 105% | inhibition [6] -0.215% | RAM network inhibition [7] 3.77%

Cc1cccc(N2C(=O)SC(N(CC(=O)O)c3cccc(C)c3)C2=O)c1 (centres undefined)
inactive: growth inhibition [1] -12.5% | growth inhibition [2] 15.6% | viability increase [3] -3.96% | viability [4] 103% | viability [5] 99.1% | inhibition [6] 1.24% | RAM network inhibition [7] 5.06%

COC(=O)c1sccc1NC(=O)c1ccc(Br)o1
inactive: growth inhibition [1] 12.1% | growth inhibition [2] 11.3% | viability increase [3] -6.77% | viability [4] 78.5% | viability [5] 72.2% | inhibition [6] 2.2% | RAM network inhibition [7] 7.41%

CCn1c(=O)cc(OCC(=O)Nc2ccccc2C#N)c2ccccc21
inactive: growth inhibition [1] -22.1% | growth inhibition [2] -8.12% | viability increase [3] -1.86% | viability [4] 95.1% | viability [5] 94.7% | inhibition [6] 2.12% | RAM network inhibition [7] 4.46%

COc1ccc(C2C(C(=O)NCc3ccccn3)c3ccccc3C(=O)N2C)cc1OC (centres undefined)
inactive: growth inhibition [1] -4.72% | growth inhibition [2] -0.835% | viability increase [3] -0.8% | viability [4] 101% | viability [5] 101% | inhibition [6] 1.01% | RAM network inhibition [7] 0.74%

Cc1ccc(C2CC(c3cccc(Br)c3)n3nc(N)nc3N2)cc1 (centres undefined)
inactive: growth inhibition [1] 0.285% | growth inhibition [2] 22.3% | viability increase [3] -1.6% | viability [4] 68.2% | viability [5] 67.2% | inhibition [6] 1.82% | RAM network inhibition [7] 5.91%

CCCCCSc1nc2c(c(=O)[nH]c(=O)n2C)n1C(C)C
inactive: growth inhibition [1] -8.31% | growth inhibition [2] -3.84% | viability increase [3] 1.12% | viability [4] 89.5% | viability [5] 85.4% | inhibition [6] 1.3% | RAM network inhibition [7] 1.95%

Source: PubChem BioAssay
